In ChEMBL document CHEMBL3124771, “Design, synthesis and antitubercular evaluation of novel series of N-[4-(piperazin-1-yl)phenyl]cinnamamide derivatives” (Eur J Med Chem, 2014):
In brackets after ≈: the same amount, converted by molar mass.

Assays:
[1] = system: Mycobacterium tuberculosis; assay: Antitubercular activity against Mycobacterium tuberculosis H37Rv after 7 days by resazurin microtitre assay; assay type: functional; conditions: 168 h
Summary of the method: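 M. tb H37Rv in Middlebrook 7H9 broth; compounds dissolved in DMSO (2 mg/ml stock), serially diluted in 96-well plate to 1.56–50 μg/ml, 100 μl cell suspension per well. After 7 days, 0.02% w/v resazurin added, incubated 1 more day; MIC = lowest concentration preventing blue-to-pink colour change (>90% inhibition), read visually. Isoniazid reference.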

Vero = assay: Cytotoxicity against African green monkey Vero cells after 72 hrs by MTT assay; assay type: cell-based; conditions: Chlorocebus sabaeus
Summary of the method: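 Vero cells subcultured, then exposed to compound at 125, 62.5 and 31.25 μg/ml for 72 h. MTT added for a further 4 h; formazan dissolved in DMSO. Viability read from tetrazolium-to-formazan conversion and reported as IC50.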

[2] = Selectivity index, ratio of IC50 for African green monkey Vero cells to MIC for Mycobacterium tuberculosis H37Rv; assay type: toxicity, cell-based; conditions: read-out: Selectivity Index
Summary of the method: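 SI = Vero IC50 / H37Rv MIC. Vero cytotoxicity by MTT: subcultured cells exposed 72 h to 125, 62.5, 31.25 μg/ml; MTT added 4 h, formazan dissolved in DMSO. MIC by REMA: H37Rv in 7H9 broth, 1.56–50 μg/ml serial dilutions, 7 days then resazurin 1 day, visual colour read.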

| SMILES | MIC90 [1] | IC50 (Vero) | selectivity ratio [2] |
| --- | --- | --- | --- |
| CCN1CCN(c2ccc(NC(=O)/C=C/c3ccc([N+](=O)[O-])cc3)cc2F)CC1 | > 50 µg/mL | – | – |
| O=C(/C=C/c1ccc([N+](=O)[O-])cc1)Nc1ccc(N2CCN(C(=O)c3cc(Cl)cc(Cl)c3)CC2)c(F)c1 | 12.5 µg/mL (≈ 23 µM) | – | – |
| O=C(/C=C/c1ccc([N+](=O)[O-])cc1)Nc1ccc(N2CCN(C(=O)c3ccc([N+](=O)[O-])cc3)CC2)c(F)c1 | > 50 µg/mL | – | – |
| CCOC(=O)N1CCN(c2ccc(NC(=O)/C=C/c3ccc([N+](=O)[O-])cc3)cc2)CC1 | > 50 µg/mL | – | – |
| COC(=O)N1CCN(c2ccc(NC(=O)/C=C/c3ccc([N+](=O)[O-])cc3)cc2)CC1 | > 50 µg/mL | – | – |
| O=C(/C=C/c1ccc([N+](=O)[O-])cc1)Nc1ccc(N2CCN(C(=O)c3ccc(F)cc3)CC2)cc1 | 12.5 µg/mL (≈ 26.3 µM) | > 125 µg/mL | > 10 |
| COC(=O)N1CCN(c2ccc(NC(=O)/C=C/c3ccccc3)cc2F)CC1 | > 50 µg/mL | – | – |
| CCOC(=O)N1CCN(c2ccc(NC(=O)/C=C/c3ccccc3)cc2F)CC1 | > 50 µg/mL | – | – |
| NNC(=O)c1ccncc1 [ISONIAZID] | 0.39 µg/mL (≈ 2.84 µM) | – | – |
| O=C(/C=C/c1ccc([N+](=O)[O-])cc1)Nc1ccc(N2CCNCC2)cc1 | 50 µg/mL (≈ 142 µM) | – | – |
| O=C(/C=C/c1ccc([N+](=O)[O-])cc1)Nc1ccc(N2CCN(C(=O)c3ccccc3C(F)(F)F)CC2)cc1 | > 50 µg/mL | – | – |
| CCN1CCN(c2ccc(NC(=O)/C=C/c3ccccc3)cc2)CC1 | 12.5 µg/mL (≈ 37.3 µM) | – | – |
| CN1CCN(c2ccc(NC(=O)/C=C/c3ccccc3)cc2)CC1 | 6.25 µg/mL (≈ 19.4 µM) | > 125 µg/mL | > 10 |
| O=C(/C=C/c1ccc([N+](=O)[O-])cc1)Nc1ccc(N2CCN(C(=O)c3ccc([N+](=O)[O-])cc3)CC2)cc1 | > 50 µg/mL | – | – |
| O=C(/C=C/c1ccc([N+](=O)[O-])cc1)Nc1ccc(N2CCN(C(=O)c3ccncc3)CC2)cc1 | > 50 µg/mL | – | – |
| CN1CCN(c2ccc(NC(=O)/C=C/c3ccc([N+](=O)[O-])cc3)cc2)CC1 | 12.5 µg/mL (≈ 34.1 µM) | – | – |
| O=C(/C=C/c1ccccc1)Nc1ccc(N2CCN(C(=O)c3ccc([N+](=O)[O-])cc3)CC2)c(F)c1 | 12.5 µg/mL (≈ 26.3 µM) | – | – |
| O=C(/C=C/c1ccccc1)Nc1ccc(N2CCNCC2)c(F)c1 | 25 µg/mL (≈ 76.8 µM) | – | – |
| O=C(/C=C/c1ccc([N+](=O)[O-])cc1)Nc1ccc(N2CCN(c3ccccn3)CC2)cc1 | > 50 µg/mL | – | – |
| O=C(/C=C/c1ccccc1)Nc1ccc(N2CCN(C(=O)c3cc(Cl)cc(Cl)c3)CC2)cc1 | > 50 µg/mL | – | – |
| CC(C)(C)OC(=O)N1CCN(c2ccc(NC(=O)/C=C/c3ccccc3)cc2)CC1 | 12.5 µg/mL (≈ 30.7 µM) | – | – |
| CN1CCN(c2ccc(NC(=O)/C=C/c3ccccc3)cc2F)CC1 | 25 µg/mL (≈ 73.7 µM) | – | – |
| O=C(/C=C/c1ccccc1)Nc1ccc(N2CCN(C(=O)Oc3ccccc3)CC2)c(F)c1 | > 50 µg/mL | – | – |
| O=C(/C=C/c1ccccc1)Nc1ccc(N2CCN(C(=O)c3ccc(F)cc3)CC2)cc1 | 25 µg/mL (≈ 58.2 µM) | – | – |
| O=C(/C=C/c1ccccc1)Nc1ccc(N2CCNCC2)cc1 | 12.5 µg/mL (≈ 40.7 µM) | – | – |
| O=C(/C=C/c1ccc([N+](=O)[O-])cc1)Nc1ccc(N2CCNCC2)c(F)c1 | 12.5 µg/mL (≈ 33.7 µM) | – | – |
| O=C(/C=C/c1ccccc1)Nc1ccc(N2CCN(C(=O)c3ccccc3C(F)(F)F)CC2)c(F)c1 | 3.12 µg/mL (≈ 6.28 µM) | > 125 µg/mL | > 40 |

| SMILES | MIC90 [1] | IC50 (Vero) | selectivity ratio [2] |
| --- | --- | --- | --- |
| O=C(/C=C/c1ccc([N+](=O)[O-])cc1)Nc1ccc(N2CCN(C(=O)c3ccc(F)cc3)CC2)c(F)c1 | 12.5 µg/mL (≈ 25.4 µM) | – | – |
| O=C(/C=C/c1ccccc1)Nc1ccc(N2CCN(c3ccccn3)CC2)c(F)c1 | > 50 µg/mL | – | – |
| O=C(/C=C/c1ccc([N+](=O)[O-])cc1)Nc1ccc(N2CCN(C(=O)Oc3ccccc3)CC2)c(F)c1 | > 50 µg/mL | – | – |
| CC(C)(C)OC(=O)N1CCN(c2ccc(NC(=O)/C=C/c3ccc([N+](=O)[O-])cc3)cc2)CC1 | 12.5 µg/mL (≈ 27.6 µM) | – | – |
| O=C(/C=C/c1ccc([N+](=O)[O-])cc1)Nc1ccc(N2CCN(c3ccccn3)CC2)c(F)c1 | > 50 µg/mL | – | – |
| O=C(/C=C/c1ccccc1)Nc1ccc(N2CCN(C(=O)c3ccc([N+](=O)[O-])cc3)CC2)cc1 | > 50 µg/mL | – | – |
| O=C(/C=C/c1ccccc1)Nc1ccc(N2CCN(C(=O)c3ccncc3)CC2)cc1 | 50 µg/mL (≈ 121 µM) | – | – |
| COC(=O)N1CCN(c2ccc(NC(=O)/C=C/c3ccc([N+](=O)[O-])cc3)cc2F)CC1 | > 50 µg/mL | – | – |
| O=C(/C=C/c1ccccc1)Nc1ccc(N2CCN(C(=O)Oc3ccccc3)CC2)cc1 | > 50 µg/mL | – | – |
| CCOC(=O)N1CCN(c2ccc(NC(=O)/C=C/c3ccc([N+](=O)[O-])cc3)cc2F)CC1 | > 50 µg/mL | – | – |
| CCN1CCN(c2ccc(NC(=O)/C=C/c3ccccc3)cc2F)CC1 | 12.5 µg/mL (≈ 35.4 µM) | > 125 µg/mL | > 10 |
| O=C(/C=C/c1ccccc1)Nc1ccc(N2CCN(C(=O)c3ccccc3C(F)(F)F)CC2)cc1 | 50 µg/mL (≈ 104 µM) | – | – |
| CCN1CCN(c2ccc(NC(=O)/C=C/c3ccc([N+](=O)[O-])cc3)cc2)CC1 | 12.5 µg/mL (≈ 32.9 µM) | – | – |
| CN1CCN(c2ccc(NC(=O)/C=C/c3ccc([N+](=O)[O-])cc3)cc2F)CC1 | 25 µg/mL (≈ 65 µM) | – | – |
| CC(C)(C)OC(=O)N1CCN(c2ccc(NC(=O)/C=C/c3ccccc3)cc2F)CC1 | 50 µg/mL (≈ 118 µM) | – | – |
| O=C(/C=C/c1ccccc1)Nc1ccc(N2CCN(C(=O)c3ccncc3)CC2)c(F)c1 | > 50 µg/mL | – | – |
| O=C(/C=C/c1ccccc1)Nc1ccc(N2CCN(C(=O)c3ccc(F)cc3)CC2)c(F)c1 | > 50 µg/mL | – | – |
| O=C(/C=C/c1ccc([N+](=O)[O-])cc1)Nc1ccc(N2CCN(C(=O)c3ccccc3C(F)(F)F)CC2)c(F)c1 | > 50 µg/mL | – | – |
| O=C(/C=C/c1ccc([N+](=O)[O-])cc1)Nc1ccc(N2CCN(C(=O)Oc3ccccc3)CC2)cc1 | > 50 µg/mL | – | – |
| O=C(/C=C/c1ccc([N+](=O)[O-])cc1)Nc1ccc(N2CCN(C(=O)c3cc(Cl)cc(Cl)c3)CC2)cc1 | > 50 µg/mL | – | – |
| CC(C)(C)OC(=O)N1CCN(c2ccc(NC(=O)/C=C/c3ccc([N+](=O)[O-])cc3)cc2F)CC1 | 50 µg/mL (≈ 106 µM) | – | – |
| O=C(/C=C/c1ccccc1)Nc1ccc(N2CCN(C(=O)c3cc(Cl)cc(Cl)c3)CC2)c(F)c1 | 12.5 µg/mL (≈ 25.1 µM) | – | – |
| COC(=O)N1CCN(c2ccc(NC(=O)/C=C/c3ccccc3)cc2)CC1 | > 50 µg/mL | – | – |
| O=C(/C=C/c1ccccc1)Nc1ccc(N2CCN(c3ccccn3)CC2)cc1 | > 50 µg/mL | – | – |
| CCOC(=O)N1CCN(c2ccc(NC(=O)/C=C/c3ccccc3)cc2)CC1 | > 50 µg/mL | – | – |
| O=C(/C=C/c1ccc([N+](=O)[O-])cc1)Nc1ccc(N2CCN(C(=O)c3ccncc3)CC2)c(F)c1 | 12.5 µg/mL (≈ 26.3 µM) | > 125 µg/mL | > 10 |
